# According to ChEMBL document CHEMBL1949493, “Discovery of s-nitrosoglutathione reductase inhibitors: potential agents for the treatment of asthma and other inflammatory diseases” (ACS Med Chem Lett, 2011):
# Active and inactive are the calls of the source. The rule behind the calls is not given here.
# Legend:
# [1] = Inhibition of S-nitrosoglutathione reductase expressed in Escherichia coli using GSNO as substrate measured for 3 mins by spectrophotometry
# Salmonella typhimurium = assay: Mutagenic activity in Salmonella Typhimurium; assay type: toxicity, organism-based; details: salmonella enterica subsp. enterica serovar typhimurium
# Homo sapiens = organism: Homo sapiens; assay: Inhibition of human recombinant delta2 opioid receptor at 10 uM by radioligand displacement assay
# Method in brief: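 Off-target screen measuring percent inhibition of receptor radioligand binding, with test compound at 10 μM.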
# [2] = target: Voltage-gated inwardly rectifying potassium channel KCNH2 (Homo sapiens, UniProt Q12809); assay: Inhibition of human ERG
# [3] = Toxicity in iv dosed CD-1 mouse administered qd for 4 days measured on day 5; assay type: organism-based; details: in vivo
# Method in brief: (§1)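 Read-out was the no observable adverse effect level (NOAEL) in mg/kg/day.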
# [4] = Toxicity in po dosed CD-1 mouse administered qd for 4 days measured on day 5; assay type: organism-based; details: in vivo; method in brief: as §1
# Mus musculus [5] = assay: Antiasthmatic activity in ovalbumin-sensitized BALB/c mouse assessed as inhibition of methacholine-induced bronchoconstriction at >/= 0.01 mg/kg, iv administered from 30 mins to 48 hrs prior to metacholine-challenge by whole body plethysmography; assay type: functional, organism-based; parameters: dose 0.01 mg/kg
# Mus musculus [6] = assay: Antiasthmatic activity in ovalbumin-sensitized iv dosed BALB/c mouse assessed as inhibition of methacholine-induced bronchoconstriction administered from 30 mins to 48 hrs prior to metacholine-challenge by whole body plethysmography; assay type: functional, organism-based
# Mus musculus [7] = assay: Antiasthmatic activity in ovalbumin-sensitized BALB/c mouse assessed as inhibition of methacholine-induced bronchoconstriction at >/= 0.01 mg/kg, iv administered prior to metacholine-challenge by whole body plethysmography; assay type: functional, organism-based; parameters: dose 0.01 mg/kg; details: TDE = time-dependent effect
# Mus musculus [8] = assay: Antiasthmatic activity in ovalbumin-sensitized BALB/c mouse assessed as inhibition of ovalbumin-induced easonophil infiltration in lungs at >/= 0.0005 mg/kg, iv administered from 30 mins to 72 hrs prior to assessment by light microscopy; assay type: functional, organism-based; parameters: dose 0.0005 mg/kg
# Method in brief: (§2)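 Ovalbumin-induced asthma model in mice, dosed by single IV administration. Read-out was eosinophil infiltration into the lungs.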
# Mus musculus [9] = assay: Antiinflammatory activity in C57B1/6 mouse IBD model assessed as inhibition of DSS-induced inflammatory response at 1 mg/kg, iv or po administered for 10 days from 2 days prior to and up to 2 days post DSS-challenge; assay type: functional, organism-based; parameters: dose 1 mg/kg
# Method in brief: (§3)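 Mouse model of DSS-induced IBD. Dosing was oral or IV at 1 and 10 mg/kg/day for 10 days.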
# Mus musculus [10] = assay: Antiinflammatory activity in C57B1/6 mouse IBD model assessed as inhibition of DSS-induced inflammatory response at 10 mg/kg, iv or po administered for 10 days from 2 days prior to and up to 2 days post DSS-challenge; assay type: functional, organism-based; parameters: dose 10 mg/kg; method in brief: as §3
# [11] = Plasma clearance in BALB/c mouse at 2 mg/kg, iv; assay type: ADME, organism-based; parameters: dose 2 mg/kg, route intravenous
# [12] = Oral bioavailability in BALB/c mouse at 10 mg/kg; assay type: ADME, organism-based; details: in vivo
# Mus musculus [13] = assay: Antiasthmatic activity in C57B1/6 mouse COPD model assessed as inhibition of porcine pancreatic elastase-induced emphysema at 0.1 to 10 mg/kg, po after 7 to 14 days by light microscopy; assay type: functional, organism-based
# Mus musculus [14] = assay: Antiasthmatic activity in ovalbumin-sensitized BALB/c mouse assessed as inhibition of ovalbumin-induced easonophil infiltration into lungs at 0.0005 to 30 mg/kg, iv administered from 30 mins to 72 hrs prior to assesment by light microscopy; assay type: functional, organism-based; method in brief: as §2
# Rattus norvegicus = organism: Rattus norvegicus; assay: Antihypertensive activity in rat DAHL/S model assessed as reduction in high dietary salt-induced hypertension
# Mus musculus [15] = assay: Antiasthmatic activity in ovalbumin-sensitized BALB/c mouse assessed as inhibition of methacholine-induced bronchoconstriction at 0.0005 to 30 mg/kg, iv administered from 30 mins to 48 hrs prior to assessment by whole body plethysmography
# Chain of Voltage-gated inwardly rectifying potassium channel KCNH2 (Q12809 whole entry): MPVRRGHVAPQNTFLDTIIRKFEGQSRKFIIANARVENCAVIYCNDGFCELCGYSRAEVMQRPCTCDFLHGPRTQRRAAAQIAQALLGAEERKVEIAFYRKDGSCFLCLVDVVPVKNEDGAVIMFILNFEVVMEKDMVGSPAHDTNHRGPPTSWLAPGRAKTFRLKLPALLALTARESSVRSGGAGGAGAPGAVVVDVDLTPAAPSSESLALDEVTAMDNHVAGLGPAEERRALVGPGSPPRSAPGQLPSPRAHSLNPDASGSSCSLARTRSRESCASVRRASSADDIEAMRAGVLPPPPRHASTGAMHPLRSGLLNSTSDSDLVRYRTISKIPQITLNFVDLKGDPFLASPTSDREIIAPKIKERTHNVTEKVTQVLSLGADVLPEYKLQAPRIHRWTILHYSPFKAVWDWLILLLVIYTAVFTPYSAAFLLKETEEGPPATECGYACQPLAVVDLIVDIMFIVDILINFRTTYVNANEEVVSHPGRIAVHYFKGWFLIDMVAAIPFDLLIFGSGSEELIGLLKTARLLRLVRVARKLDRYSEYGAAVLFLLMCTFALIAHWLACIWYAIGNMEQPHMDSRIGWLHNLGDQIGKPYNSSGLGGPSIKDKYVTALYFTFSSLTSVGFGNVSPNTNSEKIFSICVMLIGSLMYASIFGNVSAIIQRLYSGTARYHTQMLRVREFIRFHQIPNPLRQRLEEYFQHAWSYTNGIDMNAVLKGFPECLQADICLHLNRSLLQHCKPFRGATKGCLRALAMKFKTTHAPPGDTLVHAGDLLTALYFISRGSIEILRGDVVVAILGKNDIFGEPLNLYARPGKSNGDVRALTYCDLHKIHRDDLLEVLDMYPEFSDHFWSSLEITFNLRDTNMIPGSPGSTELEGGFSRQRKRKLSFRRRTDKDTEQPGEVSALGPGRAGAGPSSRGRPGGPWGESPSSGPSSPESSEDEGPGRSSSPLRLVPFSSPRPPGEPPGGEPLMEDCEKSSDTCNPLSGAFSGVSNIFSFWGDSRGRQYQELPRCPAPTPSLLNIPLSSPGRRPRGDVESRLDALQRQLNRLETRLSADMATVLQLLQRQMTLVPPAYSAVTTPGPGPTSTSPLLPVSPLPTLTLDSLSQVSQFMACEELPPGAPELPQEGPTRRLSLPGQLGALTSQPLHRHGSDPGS
compound,measurement,setting,value
Oc1ccc(-n2c(CCc3nnn[nH]3)ccc2-c2ccc(Br)cc2)cc1,IC50,[1],450 nM
Cc1cc(C(N)=O)ccc1-n1c(CCC(=O)O)ccc1-c1ccc(-n2ccnc2)cc1 [N6022],Activity,Salmonella typhimurium,Non-toxic
same,inhibition,Homo sapiens,66%
same,IC50,[1],20 nM
same,INH,[2],> 100 µM
same,NOAEL at 96 h,[3],30 mg/kg
same,NOAEL at 96 h,[4],100 mg/kg
same,Activity,Mus musculus [5],Active
same,Activity,Mus musculus [6],Dose-dependent effect
same,Activity,Mus musculus [7],tde
same,Activity,Mus musculus [8],Active
same,Activity,Mus musculus [9],Active
same,Activity,Mus musculus [10],Active
COc1ccc(-c2ccc(CCC(=O)O)n2-c2ccc(C(N)=O)cc2F)cc1,IC50,[1],240 nM
NC(=O)c1ccc(-n2c(CCC(=O)O)ccc2-c2ccccc2)cc1,clearance,[11],8.9 mL/min/kg
same,bioavailability,[12],86.5%
same,IC50,[1],570 nM
Cc1cc(C(N)=O)ccc1-n1c(CCC(=O)O)ccc1-c1ccc(Cl)cc1N(C)C,IC50,[1],350 nM
Cc1cc(C(N)=O)ccc1-n1c(CCC(=O)O)ccc1-c1ccc(Cl)cc1Cl,IC50,[1],160 nM
COc1ccc(-c2ccc(CCC(=O)O)n2-c2ccc(C(N)=O)cc2Cl)cc1,IC50,[1],190 nM
Cc1cc(C(N)=O)ccc1-n1c(CCC(=O)O)ccc1-c1ccc(Cl)cc1O,clearance,[11],33.4 mL/min/kg
same,bioavailability,[12],2.72%
same,IC50,[1],55 nM
same,Activity,Mus musculus [9],Active
same,Activity,Mus musculus [10],Active
same,Activity,Mus musculus [13],Active
same,Activity,Mus musculus [14],Active
same,Activity,Rattus norvegicus,Active
same,Activity,Mus musculus [15],Active
CCOc1cc(Cl)ccc1-c1ccc(CCC(=O)O)n1-c1ccc(C(N)=O)cc1C,IC50,[1],170 nM
Cc1cc(C(N)=O)ccc1-n1c(CCC(=O)O)ccc1-c1ccc(C#N)cc1,clearance,[11],25.5 mL/min/kg
same,bioavailability,[12],16.3%
same,IC50,[1],563 nM
COc1ccc(-c2ccc(Cc3nnn[nH]3)n2-c2ccc(C(N)=O)cc2C)cc1,IC50,[1],2910 nM
COc1cc(Br)ccc1-c1ccc(CCC(=O)O)n1-c1ccc(C(N)=O)cc1C,clearance,[11],22.4 mL/min/kg
same,bioavailability,[12],21.8%
same,IC50,[1],96 nM
COc1cc(Cl)ccc1-c1ccc(CCC(=O)O)n1-c1ccc(C(N)=O)cc1C,clearance,[11],20.2 mL/min/kg
same,bioavailability,[12],22.4%
same,IC50,[1],56 nM
same,Activity,Mus musculus [9],Active
same,Activity,Mus musculus [10],Active
same,Activity,Mus musculus [13],Active
same,Activity,Mus musculus [14],Active
same,Activity,Rattus norvegicus,Active
same,Activity,Mus musculus [15],Active
Cc1cc(C(N)=O)ccc1-n1c(CCC(=O)O)ccc1-c1ccc(Cl)cc1NC=O,IC50,[1],580 nM
COc1ccc(-c2ccc(CCc3nnn[nH]3)n2-c2ccc(C(N)=O)cc2C)cc1,IC50,[1],1530 nM
Cc1cc(C(N)=O)ccc1-n1c(CCC(=O)O)ccc1-c1ccc(Br)cc1,clearance,[11],21.4 mL/min/kg
same,bioavailability,[12],18%
same,IC50,[1],160 nM
same,NOAEL at 96 h,[3],50 mg/kg
same,Activity,Mus musculus [9],Active
same,Activity,Mus musculus [10],Active
same,Activity,Mus musculus [13],Active
same,Activity,Mus musculus [14],Active
same,Activity,Rattus norvegicus,Active
same,Activity,Mus musculus [15],Active
Cc1cc(C(N)=O)ccc1-n1c(CCC(=O)O)ccc1-c1ccccc1,clearance,[11],11.8 mL/min/kg
same,bioavailability,[12],46.8%
same,IC50,[1],360 nM
COc1ccc(-c2ccc(CCC(=O)O)n2-c2ccc(C(N)=O)cc2C)cc1,IC50,[1],210 nM
same,NOAEL at 96 h,[3],50 mg/kg
same,Activity,Mus musculus [9],Active
same,Activity,Mus musculus [10],Active
same,Activity,Mus musculus [13],Active
same,Activity,Mus musculus [14],Active
same,Activity,Rattus norvegicus,Active
same,Activity,Mus musculus [15],Active
Cc1cc(C(N)=O)ccc1-n1c(CCC(=O)O)ccc1-c1ccc(Cl)cc1,clearance,[11],16 mL/min/kg
same,bioavailability,[12],20.7%
same,IC50,[1],120 nM
COc1ccc(-c2ccc(CCC(=O)O)n2-c2ccc(C(N)=O)cc2C(F)(F)F)cc1,IC50,[1],450 nM
Cc1cc(C(N)=O)ccc1-n1c(CCc2nnn[nH]2)ccc1-c1ccc(Br)cc1,IC50,[1],190 nM
Oc1ccc(-n2c(CCc3nnn[nH]3)ccc2-c2ccc(-n3ccnc3)cc2)cc1,IC50,[1],300 nM
Cc1cc(C(N)=O)ccc1-n1c(CCC(=O)O)ccc1-c1ccc(F)cc1,IC50,[1],500 nM
CCCOc1cc(Cl)ccc1-c1ccc(CCC(=O)O)n1-c1ccc(C(N)=O)cc1C,IC50,[1],110 nM
Cc1cc(C(N)=O)ccc1-n1c(CCC(=O)O)ccc1-c1ccc(Cl)cc1C(N)=O,IC50,[1],160 nM
Oc1ccc(-n2c(Cc3nnn[nH]3)ccc2-c2ccc(Br)cc2)cc1,IC50,[1],4350 nM
COc1ccc(-c2ccc(CCC(=O)O)n2-c2ccc(C(N)=O)cc2)cc1,IC50,[1],460 nM
Oc1ccc(-n2c(Cc3nnn[nH]3)ccc2-c2ccc(-n3ccnc3)cc2)cc1,IC50,[1],18 nM
Cc1cc(C(N)=O)ccc1-n1c(Cc2nnn[nH]2)ccc1-c1ccc(Br)cc1,IC50,[1],560 nM
Cc1cc(C(N)=O)ccc1-n1c(CCC(=O)O)ccc1-c1ccc(Cl)cc1C(F)(F)F,IC50,[1],330 nM
Cc1cc(C(N)=O)ccc1-n1c(CCC(=O)O)ccc1-c1ccc(O)cc1,IC50,[1],160 nM
COc1ccc(-c2ccc(CCC(=O)O)n2-c2ccc(C(N)=O)cc2C)c(Cl)c1,IC50,[1],200 nM
Cc1cc(C(N)=O)ccc1-n1c(CCC(=O)O)ccc1-c1ccc(C(N)=O)cc1,IC50,[1],3920 nM
Cc1cc(C(N)=O)ccc1-n1c(CCC(=O)O)ccc1-c1ccc(C(F)(F)F)cc1,IC50,[1],3990 nM
Cc1cc(C(N)=O)ccc1-n1c(CCC(=O)O)ccc1-c1ccc(Cl)cc1F,IC50,[1],120 nM
